Measurements from PMC5760825 (Journal of Pharmaceutical Analysis, 2011).
Like-named read-outs stand apart in the source and are kept apart here.

Legend:
[1] = assay type: in vivo, human (healthy Chinese volunteers); conditions: for Cmax: plasma
Procedure, shortened: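 Open-label, randomized, parallel-group study. Thirty healthy volunteers (5 men, 5 women per group) took single oral doses of 500, 1000 or 1500 mg glucosamine sulfate, as dispersible tablets, with 250 mL water after an overnight fast. The 500 mg group continued at 500 mg t.i.d. for 7 days, with troughs on days 4–7. Heparinized plasma was taken from 0 to 24 h. Cmax came from the observed curves, other parameters from non-compartmental analysis, and group differences from ANOVA.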

[2] = cited from earlier work
[3] = assay type: in vitro ADME, human; conditions: for Stability, Accuracy (% of nominal conc.): plasma
Procedure, shortened: (§1)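 Glucosamine was spiked into blank human matrix at low and high QC levels: plasma 0.020 and 1.66 μg/mL, urine 2.21 and 42.7 μg/mL, n=2. Freeze-thaw used 24 h at −20 °C, thawing at room temperature and 12 h refreezing, up to three cycles. Short-term storage was 8 h at room temperature and long-term storage up to 60 days at −20 °C. Samples were compared with fresh references and accuracy given as found versus nominal.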

[4] = assay type: in vivo, human (healthy Chinese volunteers); conditions: n=10; for Urine excretion (% of dose): single oral dose 1000 mg, mean±SD
[5] = assay type: in vitro ADME, human; conditions: urine
Procedure, shortened: as §1

[6] = before administration, Chinese volunteers, n=30
[7] = multiple doses 500 mg t.i.d., 7th day, mean±SD, n=10
[8] = single oral dose 500 mg, mean±SD, n=10
[9] = single oral dose 1000 mg, mean±SD, n=10
[10] = single oral dose 1500 mg, mean±SD, n=10
[11] = before administration, Chinese volunteers

accumulation after multiple doses ([1]; 500 mg t.i.d. for 7 consecutive days vs single dose): no significant accumulation effects
dose linearity of absorption (dose-normalized AUC and Cmax) ([1]; 1500 mg vs 500 and 1000 mg dose groups, P<0.05): non-linear absorption at higher doses
time at which peak concentration was reached ([1]; after oral administration, all dose groups): about 2 h
plasma glucosamine baseline levels, mean [1, 6]: 16.7 ± 26.9 ng/mL
plasma glucosamine baseline levels, range [1, 6]: 0 to 120 ng/mL
AUC0–10 [1, 7]: 1020 ± 240 ng·h/mL
AUC0–∞ [1, 7]: 1020 ± 240 ng·h/mL
AUCss [1, 7]: 1000 ± 240 ng·h/mL
Css_av [1, 7]: 125 ± 31 ng/mL
Css_min [1, 7]: 59 ± 56 ng/mL
DF [1, 7]: 1.90±0.93%
MRT0–10 [1, 7]: 2.70 ± 0.34 h
Tmax [1, 7]: 1.90 ± 1.10 h
t1/2 [1, 7]: 1.41 ± 0.76 h
Cmax [1, 7]: 294 ± 76 ng/mL
time at which plasma glucosamine was eliminated to the baseline level ([1]; post-dosing): about 10 h
AUC0–10 [1, 8]: 1420 ± 200 ng·h/mL
AUC0–∞ [1, 8]: 1430 ± 210 ng·h/mL
MRT0–10 [1, 8]: 3.18 ± 0.71 h
Tmax [1, 8]: 2.60 ± 1.39 h
t1/2 [1, 8]: 1.17 ± 0.40 h
AUC0–10 [1, 9]: 3370 ± 1020 ng·h/mL
AUC0–∞ [1, 9]: 3420 ± 1010 ng·h/mL
MRT0–10 [1, 9]: 3.57 ± 0.24 h
Tmax [1, 9]: 2.70 ± 0.86 h
t1/2 [1, 9]: 1.32 ± 0.35 h
Cmax [1, 9]: 795 ± 280 ng/mL
AUC0–10 [1, 10]: 4030 ± 1280 ng·h/mL
AUC0–∞ [1, 10]: 4180 ± 1400 ng·h/mL
MRT0–10 [1, 10]: 3.30 ± 0.61 h
Tmax [1, 10]: 1.90 ± 0.84 h
t1/2 [1, 10]: 1.36 ± 0.94 h
Cmax [1, 10]: 925 ± 280 ng/mL
Stability, Accuracy (% of nominal conc.) ([3]; 0.020 μg/mL, Freeze-thaw (n=3)): 100.0%
Stability, Accuracy (% of nominal conc.) ([3]; 0.020 μg/mL, Long-term after 60 d (−20 °C)): 90.0%
Stability, Accuracy (% of nominal conc.) ([3]; 1.660 μg/mL, Freeze-thaw (n=3)): 105.2%
Stability, Accuracy (% of nominal conc.) ([3]; 1.660 μg/mL, Long-term after 60 d (−20 °C)): 106.6%
Stability, Accuracy (% of nominal conc.) ([3]; 1.660 μg/mL, Short-term after 8 h (25 °C)): 98.4%
stability in plasma and urine under different storage conditions ([3]; three freeze-thaw cycles, 8 h bench-top, −20 °C up to 2 months, plasma and urine): stable
urine glucosamine levels (baseline), mean [4, 11]: 4.96 ± 1.74 µg/mL
urine glucosamine levels (baseline), range [4, 11]: 2.79 to 8.07 µg/mL
Urine excretion (% of dose) ([4]; 0–3 h after dosing): 0.434±0.300%
Urine excretion (% of dose) ([4]; 0–6 h after dosing): 1.39±1.45%
Urine excretion (% of dose) ([4]; 0–10 h after dosing): 1.83±1.84%
Urine excretion (% of dose) ([4]; 0–14 h after dosing): 1.90±1.86%
Urine excretion (% of dose) ([4]; 0–24 h after dosing): 1.99±1.86%
Stability, Accuracy (% of nominal conc.) ([5]; 2.21 μg/mL, Freeze-thaw (n=3)): 106.6%
Stability, Accuracy (% of nominal conc.) ([5]; 2.21 μg/mL, Long-term after 60 d (−20 °C)): 99.2%
Stability, Accuracy (% of nominal conc.) ([5]; 2.21 μg/mL, Short-term after 8 h (25 °C)): 104.2%
Stability, Accuracy (% of nominal conc.) ([5]; 42.7 μg/mL, Freeze-thaw (n=3)): 105.3%
Stability, Accuracy (% of nominal conc.) ([5]; 42.7 μg/mL, Long-term after 60 d (−20 °C)): 103.7%
Stability, Accuracy (% of nominal conc.) ([5]; 42.7 μg/mL, Short-term after 8 h (25 °C)): 111.2%
Substance: 2-amino-2-deoxy-D-glucose [glucosamine]
plasma glucosamine baseline levels, mean value ([2]; Caucasian volunteers): 45.3 ng/mL
Endogenous level of glucosamine in human plasma ([2]; human plasma): 10 to 200 ng/mL
